Here are results for 14 compounds from ChEMBL document CHEMBL1932994, “Structure-activity relationship studies of S1P agonists with a dihydronaphthalene scaffold” (Bioorg Med Chem Lett, 2012).

The test system of series [1] is Mus musculus. Kind of series: Immunomodulatory activity in po dosed mouse assessed as reduction in peripheral lymphocyte count measured after 24 hrs. The series is classed as functional. The essentials: (§1)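 Mice dosed orally over a dose titration; peripheral blood lymphocytes counted 4 h or 24 h after dosing. Each point is the mean % decrease versus vehicle controls (n = 5 per group, treated and control). ED₅₀ (mg/kg) derived from the titration.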

In series [2] the target is Sphingosine 1-phosphate receptor 3 (Homo sapiens, UniProt Q99500). The series can be described thus: Agonist activity at human S1P3 receptor expressed in CHO cells assessed as induction of intracellular calcium level. The series is classed as functional, cell-based. The essentials:
(§2)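 Intracellular Ca²⁺ rise measured in CHO cells stably expressing human S1P₁ or S1P₃ receptor; EC₅₀ (nM) determined. Some values are the average of two assays.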

In series [3] the target is Sphingosine 1-phosphate receptor 1 (Homo sapiens, UniProt P21453). Kind of series: Agonist activity at human S1P1 receptor expressed in CHO cells assessed as induction of intracellular calcium level. The series is classed as functional, cell-based. The essentials:
as §2
In general terms: Calcium assays in cells follow changes in intracellular calcium, usually with a dye or a luminescent sensor.

Series [4] relates to Mus musculus. The series can be described thus: Immunomodulatory activity in po dosed mouse assessed as reduction in peripheral lymphocyte count measured after 4 hrs. Format: functional. The essentials: as §1
Series [5] in a line: Cmax in rat at 1 mg/kg, po. Set-up: dose 1 mg/kg, route oral. The settings on record: in vivo. The series is classed as ADME, organism-based.
The nature of series [6]: AUC (0 to infinity) in rat at 1 mg/kg, iv. The series is classed as ADME, organism-based. On the set-up: time infinity, dose 1 mg/kg, route intravenous. The settings on record: plasma.
Series [7] in a line: Total clearance in rat at 1 mg/kg, iv. Format: ADME, organism-based. Set-up: dose 1 mg/kg, route intravenous. Particulars: in vivo.
Series [8] in a line: Half life in rat at 1 mg/kg, iv. Format: ADME, organism-based. On the set-up: dose 1 mg/kg, route intravenous. The settings on record: in vivo.
Series [9] deals with Plasma. The series can be described thus: Plasma concentration in rat at 1 mg/kg, po. Set-up: dose 1 mg/kg, route oral. Particulars: in vivo. Format: ADME, organism-based.
The nature of series [10]: Tmax in rat at 1 mg/kg, po. The series is classed as ADME, organism-based. On the set-up: dose 1 mg/kg, route oral. Particulars: in vivo.
Series [11] is described as follows: Half life in rat at 1 mg/kg, po. The series is classed as ADME, organism-based. Set-up: dose 1 mg/kg, route oral. Particulars: in vivo.
A short description of series [12]: AUC (0 to infinity) in rat at 1 mg/kg, po. The series is classed as ADME, organism-based. The settings on record: plasma. Set-up: time infinity, dose 1 mg/kg, route oral.
Series [13] is described as follows: Volume of distribution at steady state in rat at 1 mg/kg, iv. On the set-up: dose 1 mg/kg, route intravenous. Format: ADME, organism-based. The settings on record: in vivo, read-out: Vdss.
The nature of series [14]: Oral bioavailability in rat at 1 mg/kg. The series is classed as ADME, organism-based. The settings on record: in vivo.
A short description of series [15]: AUC (0 to infinity) in rat at 1 mg/kg, po measured up to 24 hrs. On the set-up: time infinity, dose 1 mg/kg, route oral. Particulars: plasma. Format: ADME, organism-based.
The nature of series [16]: AUC (0 to infinity) in rat at 1 mg/kg, iv measured up to 24 hrs. On the set-up: time infinity, dose 1 mg/kg, route intravenous. The series is classed as ADME, organism-based. The settings on record: plasma.
The nature of series [17]: Oral bioavailability in rat at 1 mg/kg measured up to 24 hrs. The series is classed as ADME, organism-based. The settings on record: in vivo.
Series [18] concerns CHO. Kind of series: Selectivity ratio of EC50 for human S1P3 receptor expressed in CHO cells to EC50 for S1P1 receptor expressed in CHO cells. The series is classed as cell-based. The essentials: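 Ratio of EC₅₀ values from intracellular Ca²⁺ stimulation assays in CHO cells stably expressing human S1P₃ versus human S1P₁.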

Sequence of Sphingosine 1-phosphate receptor 1 (P21453 whole entry): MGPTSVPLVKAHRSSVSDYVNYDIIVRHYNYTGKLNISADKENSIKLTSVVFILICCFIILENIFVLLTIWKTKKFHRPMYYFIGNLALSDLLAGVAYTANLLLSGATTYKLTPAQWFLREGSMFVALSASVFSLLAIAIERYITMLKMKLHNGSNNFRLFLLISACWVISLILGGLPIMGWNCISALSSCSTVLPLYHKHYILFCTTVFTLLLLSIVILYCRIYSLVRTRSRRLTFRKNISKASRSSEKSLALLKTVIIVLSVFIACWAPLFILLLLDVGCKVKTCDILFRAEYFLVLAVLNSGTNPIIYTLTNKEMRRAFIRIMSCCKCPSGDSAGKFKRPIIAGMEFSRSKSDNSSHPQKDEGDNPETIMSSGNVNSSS
Sequence of Sphingosine 1-phosphate receptor 3 (Q99500 whole entry): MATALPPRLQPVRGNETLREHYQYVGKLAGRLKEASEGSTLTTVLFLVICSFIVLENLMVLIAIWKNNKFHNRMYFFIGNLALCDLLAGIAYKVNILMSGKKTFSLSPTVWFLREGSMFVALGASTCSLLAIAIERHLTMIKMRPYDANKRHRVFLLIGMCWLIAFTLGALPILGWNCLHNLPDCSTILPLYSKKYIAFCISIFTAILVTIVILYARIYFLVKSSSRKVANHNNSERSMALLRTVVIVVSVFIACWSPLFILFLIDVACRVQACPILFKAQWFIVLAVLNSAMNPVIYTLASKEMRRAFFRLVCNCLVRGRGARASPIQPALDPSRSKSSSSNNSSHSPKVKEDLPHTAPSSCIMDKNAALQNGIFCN

For orientation: ED50 means the dose that gives a 50% effect, or the effect in half of the subjects. In general, EC50 refers to the concentration that produces a half-maximal response. Regarding `CC1=C(CN2CC(C(=O)O)C2)CCc2cc(OC[C@H](C)Cc3ccc(F)cc3)ccc21.Cl`, the 50% effective dose (ED50) in series [1] was 0.55 mg/kg. The 50% effective concentration (EC50) came out at 11000 nM in series [2] and 0.85 nM in series [3].
On the same counts, the results for `CC1=C(CN2CC(C(=O)O)C2)CCc2cc(OC[C@H](Cc3ccc(F)cc3)C(C)C)ccc21.Cl` are 0.68 mg/kg, over 30000 nM and 4.5 nM.
`CC1=C(CN2CC(C(=O)O)C2)CCc2cc(OCC(C)(C)Cc3ccccc3)ccc21`: the EC50 was over 30000 nM in series [2] and 20 nM in series [3].
`CC1=C(CN2CC(C(=O)O)C2)CCc2cc(OCCC(C)c3ccccc3)ccc21.Cl` (racemic): in [4], the 50% effective dose (ED50) was over 0.3 mg/kg. Besides, the EC50 in series [2] was 22000 nM; in series [3], 0.6 nM.
As for `CC1=C(CN2CC(C(=O)O)C2)CCc2cc(OCCCc3ccccc3F)ccc21.Cl`, the ED50 in [1] stood at 0.75 mg/kg; in [4] it was 0.13 mg/kg. In addition, the EC50 came out at 2900 nM in series [2] and 2.7 nM in [3].
Regarding `CC1=C(CN2CC(C(=O)O)C2)CCc2cc(OCCCc3ccccc3)ccc21.Cl`, in series [4], the median effective dose (ED50) stood at 0.4 mg/kg. Moreover, the EC50 in [2] was determined as 5000 nM; in series [3] it was 3 nM.
A word on the Cmax: it is the highest concentration seen after dosing. As usually defined, the AUC(0-inf) is total exposure, with the tail of the curve extrapolated. Read a low AUC(0-inf) as less exposure. In general, clearance refers to the volume of plasma or blood freed of the substance per unit of time. A high value points to a high capacity for elimination. By half-life is commonly meant how long it takes for the measured level to halve. Read a low half-life as rapid decline. As a reminder, the Tmax is the time from dosing to the highest level. `CC1=C(CN2CC(C(=O)O)C2)CCc2cc(OCCCc3ccc(F)cc3)ccc21.Cl`: the ED50 in series [1] stood at 0.25 mg/kg; in series [4], 0.055 mg/kg. In addition, the Cmax in series [5] was 159 ng/mL. Further, the results for the AUC(0-inf) in series [6] and in series [12] were 5400 ng·h/mL and 5700 ng·h/mL, respectively. Besides, the clearance in series [7] is 3.2 mL/min/kg. The half-life in [8] was 21 h; in series [11], 24 h. This compound registered a Cp in [9] of 88 ng/mL. Besides, in series [10], the time of peak concentration (Tmax) is 4.7 h. Also, the EC50 in series [2] came out at 3200 nM; in series [3], 0.84 nM. For the same compound, the Vd in series [13] stood at 5.3 L/kg. Moreover, the bioavailability in series [14] turned out to be 106%.
For `CC1=C(CN2CC(C(=O)O)C2)CCc2cc(OC[C@@H](C)Cc3ccc(F)cc3)ccc21.Cl`, the median effective dose (ED50) in [1] came to 0.22 mg/kg. This compound also yielded a maximum concentration (Cmax) in [5] of 103 ng/mL. In addition, the clearance in series [7] turned out to be 4 mL/min/kg. Further, the half-life in [8] is 19 h; in series [11] it was 57 h. This compound also had a Cp in series [9] of 69 ng/mL. Also, in [10], the Tmax was found to be 4.7 h. Also, the area under the curve AUC(0-inf) in series [15] is 2000 ng·h/mL; in series [16], 2600 ng·h/mL. Moreover, the figures for the EC50 in series [2] and in series [3] were 9450 nM and 0.37 nM, respectively. The Vd in [13] turned out to be 5.7 L/kg. Further, the bioavailability in [17] turned out to be 75%.
On to `CC1=C(CN2CC(C(=O)O)C2)CCc2cc(OCCCCc3ccccc3)ccc21`, for which the Cp in [9] is 53 ng/mL. Also, the time to peak (Tmax) in [10] came to 4.7 h. The compound also gave a half-life in [11] of 17 h. In [12], this compound came in with an AUC(0-inf) of 3800 ng·h/mL. In [14], the bioavailability is 85%.
`CC1=C(CN2CC(C(=O)O)C2)CCc2cc(OCCCc3cccc(F)c3)ccc21.Cl`: the ED50 in [1] amounted to 0.69 mg/kg; in series [4], 0.15 mg/kg. For the same compound, the half-maximal effective concentration (EC50) in [2] stood at 3900 nM; in [3], 4 nM.
Turning to `CC1=C(CN2CC(C(=O)O)C2)CCc2cc(OCC(C)Cc3ccccc3)ccc21.Cl` (racemic), in [4], the 50% effective dose (ED50) worked out at 0.19 mg/kg. The concentration giving a half-maximal response (EC50) was found to be 20800 nM in series [2] and 0.66 nM in [3].
Take `CC1=C(CN2CC(C(=O)O)C2)CCc2cc(OC(C)CCc3ccccc3)ccc21` (stereo unspecified): the EC50 in series [2] amounted to 14000 nM; in series [3], 20 nM.
In the case of `CC1=C(CN2CC(C(=O)O)C2)CCc2cc(OC[C@@H](C)Cc3ccc(Cl)cc3)ccc21.Cl`, the ED50 in series [1] turned out to be 0.095 mg/kg. The compound further displayed a Cmax in [5] of 184 ng/mL. For the same compound, the AUC(0-inf) in series [6] is 9000 ng·h/mL; in series [12], 5500 ng·h/mL. In addition, in series [7], the clearance amounted to 2 mL/min/kg. Besides, the half-life in [8] is 27 h; in series [11], 20 h. For the same compound, in series [18], the Ratio EC50 stood at 15000. In series [9], the Cp was found to be 87 ng/mL. Moreover, the Tmax in series [10] turned out to be 4.7 h. Moreover, the EC50 in series [2] turned out to be 8200 nM; in series [3], 0.55 nM. Besides, in series [13], the Vd came to 3.9 L/kg. The bioavailability in series [14] was 62%.
For the compound `CC[C@H](COc1ccc2c(c1)CCC(CN1CC(C(=O)O)C1)=C2C)Cc1ccc(F)cc1.Cl`, the 50% effective dose (ED50) in [1] worked out at 0.77 mg/kg. The concentration giving a half-maximal response (EC50) in [2] is 29300 nM; in [3], 1.1 nM.
